Measurements from different studies.
Lines come from different studies, so protocols differ.
Target: D(3) dopamine receptor (DRD3, Homo sapiens, UniProt P35462)
Concentration: 10 µM

Compound | test | inhibition
CCCNc1nc2ccccc2n1Cc1ccc(Cl)cc1 | ligand displacement | 40.8%
CN([C@@H]1CCc2c(CC(=O)O)c3ccccc3n2C1)S(=O)(=O)c1ccc(F)cc1 | ligand displacement | -4.25%
CCN(Cc1ccccc1C(F)(F)F)C(=O)C1CCN(S(=O)(=O)c2ccc3[nH]ncc3c2)CC1 | ligand displacement, radioligand | 23%
N#Cc1cc(Cn2c(N3CCCC3)nc3ccccc32)ccc1F | ligand displacement | 39.3%
Nc1nonc1C(=O)NCCNCc1cccc(OCc2ccccc2F)c1 | enzyme activity, inhibitor | 4.3%
N#CN1CC[C@H](C(=O)Nc2nc3c(s2)CN(C(=O)CN=[N+]=[N-])CC3)C1 | ligand displacement | -2.14%
COc1ccc(-c2ccc(CNCC(O)c3ccccc3)o2)cc1Cl (stereo not shown) | enzyme activity, inhibitor | 12.1%
O=C(c1ccc(F)cc1)N(Cc1ccccc1)C1CCCCC1 | cell-free assay | 8%
COc1cccc(N2CCN(C3CC(=O)N(c4cccc(OC)c4)C3=O)CC2)c1 (stereo not shown) | enzyme activity, inhibitor | -37.6%
CCN(CC)c1ccc(C2Nc3ccc(C(=O)c4ccccc4)cc3NC3=C2C(=O)CC(C)(C)C3)cc1 (stereo not shown) | ligand displacement, radioligand | 12%
